Source: PMC3502072 (Molecular cancer therapeutics, 2012)
Entries after “also recorded” stand apart in the source; their conditions may differ.

Assays:
[1] = system: MM cells (RPMI-8226, NCI-H929, U266B1, MM.1S); test: CellTiter-Glo cell viability, multiple myeloma cell lines; assay type: cell-based, human; conditions: 24 h; for Concentrations that significantly reduced MM cell viability: RPMI-8226 cells
[2] = Pilot toxicity study, body condition scoring; assay type: in vivo, mice
How it was run: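 Pilot tolerability study in a small cohort of mice. Doses were chosen from a range based on NCI DTP toxicity data. A single dose was given, and toxicity was assessed qualitatively by body condition scoring.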

[3] = system: NCI-H929 subcutaneous xenografted tumors; test: MM subcutaneous plasmacytoma model; assay type: in vivo, hairless SCID mice; conditions: for Tumor growth delay relative to vehicle-treated controls: 5 mg/kg
[4] = system: PKC; conditions: cited from earlier work
[5] = system: primary CD138-positive plasma cells from MM patient bone marrow biopsies; test: Cell viability of primary MM patient plasma cells; assay type: cell-based, human; conditions: 24 h; cells from 2 patients
How it was run: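 Bone marrow aspirates from MM patients were separated on Ficoll-Paque. CD138+ plasma cells were isolated with magnetic anti-CD138 beads, and purity was checked by FACS. Cells were cultured in RPMI 1640 with 10% FBS and gentamycin at 37°C and 5% CO2, then treated with the test compound at a range of concentrations for 24 h. Viability was read by CellTiter-Glo luminescence; mean ± S.E (n=3).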

[6] = system: RPMI-8226 cells; test: Apoptosis, cleaved caspase-3 flow cytometry in MM cells; assay type: cell-based, human; conditions: 16 hours
[7] = target: CDK9 (Homo sapiens, UniProt P50750); conditions: cited from earlier work
[8] = system: H460, A172, HT29, HepG2, hFOB and MRC-5 cells; assay type: cell-based, human; conditions: 500 nM, 16 hours
[9] = system: human cell lines derived from multiple tumor types; test: CellTiter-Glo cell viability, panel of tumor cell lines; assay type: cell-based
[10] = system: CDK7; test: RNA polymerase II Ser5 phosphorylation; assay type: cell-based, human; conditions: NCI-H929 cells, 2 hours
[11] = system: RPMI-8226/NIH-3T3 tumors; test: RPMI-8226-GFP/NIH-3T3 co-injection xenograft model
[12] = target: CDK9/cyclin K (Homo sapiens, UniProt P50750); conditions: read-out: IC50 CDK9/cyclin K kinase activity
[13] = system: cyclin D1, c-Maf, c-Myc, L-Myc; test: Expression of MM oncogenes, Western blot and RT-PCR; assay type: cell-based, human; conditions: 250 nM
[14] = system: CDK9; test: CDK9 signaling, Western blots in MM cells; assay type: cell-based, human; conditions: NCI-H929 cells, 2 hours
[15] = Serum biochemistry and complete blood count in immunocompetent mice; assay type: in vivo; conditions: C57BL/6 mice
[16] = system: NCI-H929 and CD138+ MM patient bone marrow cells; test: Cell viability, SLM6 with bortezomib; assay type: cell-based, human; conditions: single agents
[17] = target: CDK7/cyclin H (Homo sapiens, UniProt P50613); test: HotSpot in vitro kinase assay CDK7/cyclin H; assay type: biochemical; conditions: read-out: IC50 CDK7/cyclin H
[18] = target: CDK2/cyclin A (Homo sapiens, UniProt P24941); conditions: read-out: IC50 CDK2/cyclin A
[19] = target: CDK9/cyclin T1 (Homo sapiens, UniProt P50750); conditions: read-out: IC50 CDK9/cyclin T1 kinase activity
[20] = target: CDK4/cyclin D1 (Homo sapiens, UniProt P11802); test: HotSpot in vitro kinase assay CDK4/cyclin D1; assay type: biochemical; conditions: read-out: IC50 CDK4/cyclin D1
[21] = system: PKC; test: Phorbol ester-induced PKC and ERK phosphorylation in MM cells; assay type: cell-based, human; conditions: MM cells stimulated with phorbol-12-myristate-13-acetate
[22] = target: CDK1/cyclin B (Homo sapiens, UniProt P06493); test: HotSpot in vitro kinase assay CDK1/cyclin B; assay type: biochemical; conditions: read-out: IC50 CDK1/cyclin B
[23] = cited from earlier work

CDK9/cyclin K, sequence (P50750 whole entry): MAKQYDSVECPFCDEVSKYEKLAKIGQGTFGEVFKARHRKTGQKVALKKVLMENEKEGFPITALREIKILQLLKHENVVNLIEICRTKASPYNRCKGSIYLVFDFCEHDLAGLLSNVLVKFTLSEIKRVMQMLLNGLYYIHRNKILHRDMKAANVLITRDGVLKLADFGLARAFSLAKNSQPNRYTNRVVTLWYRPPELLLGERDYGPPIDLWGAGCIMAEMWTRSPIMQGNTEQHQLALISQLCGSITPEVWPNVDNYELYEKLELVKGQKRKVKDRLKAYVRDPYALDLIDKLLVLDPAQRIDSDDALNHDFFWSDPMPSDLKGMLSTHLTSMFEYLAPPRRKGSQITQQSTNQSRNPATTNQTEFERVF
CDK9/cyclin K, sequence (O75909 whole entry partner): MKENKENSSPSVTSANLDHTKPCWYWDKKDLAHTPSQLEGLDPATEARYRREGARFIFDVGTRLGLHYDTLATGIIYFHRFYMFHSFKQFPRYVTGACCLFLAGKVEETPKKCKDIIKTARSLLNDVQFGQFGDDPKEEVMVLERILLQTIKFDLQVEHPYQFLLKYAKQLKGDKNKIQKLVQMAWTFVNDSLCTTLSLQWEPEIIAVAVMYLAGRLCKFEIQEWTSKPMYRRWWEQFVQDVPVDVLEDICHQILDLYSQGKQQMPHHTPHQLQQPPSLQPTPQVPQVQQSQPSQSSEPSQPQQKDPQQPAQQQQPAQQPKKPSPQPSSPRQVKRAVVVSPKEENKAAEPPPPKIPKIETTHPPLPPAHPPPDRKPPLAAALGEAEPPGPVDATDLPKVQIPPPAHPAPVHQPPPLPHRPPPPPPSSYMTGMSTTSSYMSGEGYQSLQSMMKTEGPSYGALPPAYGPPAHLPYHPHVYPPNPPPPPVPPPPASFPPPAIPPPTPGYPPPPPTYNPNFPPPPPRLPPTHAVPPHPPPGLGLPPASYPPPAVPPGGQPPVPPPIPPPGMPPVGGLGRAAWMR
CDK9/cyclin T1, sequence (P50750 whole entry): as the sequence (P50750 whole entry) above
CDK9/cyclin T1, sequence (O60563 whole entry partner): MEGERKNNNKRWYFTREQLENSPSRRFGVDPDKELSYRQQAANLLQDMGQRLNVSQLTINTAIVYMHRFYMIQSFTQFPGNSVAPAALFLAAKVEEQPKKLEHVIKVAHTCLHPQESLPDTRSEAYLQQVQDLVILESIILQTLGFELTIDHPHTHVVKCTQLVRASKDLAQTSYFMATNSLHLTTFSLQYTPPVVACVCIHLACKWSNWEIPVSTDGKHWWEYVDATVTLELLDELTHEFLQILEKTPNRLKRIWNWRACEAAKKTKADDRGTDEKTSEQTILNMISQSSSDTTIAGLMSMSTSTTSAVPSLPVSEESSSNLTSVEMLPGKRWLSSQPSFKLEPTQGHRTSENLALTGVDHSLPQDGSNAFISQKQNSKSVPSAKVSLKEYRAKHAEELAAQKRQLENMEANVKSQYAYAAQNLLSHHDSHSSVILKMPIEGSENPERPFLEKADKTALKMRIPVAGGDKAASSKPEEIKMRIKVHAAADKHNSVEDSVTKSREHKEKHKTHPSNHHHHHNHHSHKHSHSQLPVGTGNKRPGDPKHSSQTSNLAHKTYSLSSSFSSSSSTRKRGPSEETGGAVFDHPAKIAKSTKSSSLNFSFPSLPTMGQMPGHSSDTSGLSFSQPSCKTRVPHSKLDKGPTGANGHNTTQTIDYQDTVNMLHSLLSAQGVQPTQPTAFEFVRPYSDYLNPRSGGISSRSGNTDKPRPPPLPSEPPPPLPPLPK
CDK9 (Homo sapiens, UniProt P50750), sequence (P50750 whole entry): as the sequence (P50750 whole entry) above
CDK9 (Homo sapiens, UniProt P50750), sequence (O60563 whole entry partner): as the sequence (O60563 whole entry partner) above
CDK7/cyclin H, sequence (P50613 whole entry): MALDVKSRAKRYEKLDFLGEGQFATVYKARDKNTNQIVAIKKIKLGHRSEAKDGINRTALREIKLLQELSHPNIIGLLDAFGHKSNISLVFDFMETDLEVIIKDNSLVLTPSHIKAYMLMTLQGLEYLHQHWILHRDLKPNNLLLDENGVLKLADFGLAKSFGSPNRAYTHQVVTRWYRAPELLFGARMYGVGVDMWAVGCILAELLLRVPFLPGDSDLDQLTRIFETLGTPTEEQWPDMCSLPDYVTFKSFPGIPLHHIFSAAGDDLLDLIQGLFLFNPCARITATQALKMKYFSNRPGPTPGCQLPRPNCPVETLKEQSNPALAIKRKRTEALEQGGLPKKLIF
CDK7/cyclin H, sequence (P51946 whole entry partner): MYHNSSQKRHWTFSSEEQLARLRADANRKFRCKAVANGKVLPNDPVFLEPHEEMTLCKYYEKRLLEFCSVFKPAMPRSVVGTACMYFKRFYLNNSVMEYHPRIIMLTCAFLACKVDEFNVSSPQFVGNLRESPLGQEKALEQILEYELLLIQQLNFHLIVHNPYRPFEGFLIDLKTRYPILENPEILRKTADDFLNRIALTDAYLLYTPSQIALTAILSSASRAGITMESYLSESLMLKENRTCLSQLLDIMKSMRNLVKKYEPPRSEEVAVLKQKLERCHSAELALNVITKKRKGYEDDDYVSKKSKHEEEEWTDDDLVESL
CDK7/cyclin H, sequence (P51948 whole entry partner): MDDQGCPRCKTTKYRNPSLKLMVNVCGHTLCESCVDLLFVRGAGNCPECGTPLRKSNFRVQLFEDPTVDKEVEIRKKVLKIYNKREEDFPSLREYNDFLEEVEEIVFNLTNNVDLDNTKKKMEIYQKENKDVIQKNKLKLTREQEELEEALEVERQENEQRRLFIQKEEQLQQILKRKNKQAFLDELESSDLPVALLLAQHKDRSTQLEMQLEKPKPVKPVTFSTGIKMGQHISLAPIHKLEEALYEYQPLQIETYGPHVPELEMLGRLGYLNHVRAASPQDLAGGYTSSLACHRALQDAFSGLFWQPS
CDK4/cyclin D1, sequence (P11802 whole entry): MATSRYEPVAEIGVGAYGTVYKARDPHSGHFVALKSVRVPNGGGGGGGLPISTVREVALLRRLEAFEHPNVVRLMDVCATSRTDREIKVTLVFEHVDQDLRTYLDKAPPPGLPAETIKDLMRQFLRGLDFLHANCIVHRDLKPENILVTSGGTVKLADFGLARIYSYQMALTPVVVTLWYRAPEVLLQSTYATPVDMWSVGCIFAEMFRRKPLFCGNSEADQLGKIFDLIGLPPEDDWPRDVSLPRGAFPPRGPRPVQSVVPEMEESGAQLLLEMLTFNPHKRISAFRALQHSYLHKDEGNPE
CDK4/cyclin D1, sequence (P24385 whole entry partner): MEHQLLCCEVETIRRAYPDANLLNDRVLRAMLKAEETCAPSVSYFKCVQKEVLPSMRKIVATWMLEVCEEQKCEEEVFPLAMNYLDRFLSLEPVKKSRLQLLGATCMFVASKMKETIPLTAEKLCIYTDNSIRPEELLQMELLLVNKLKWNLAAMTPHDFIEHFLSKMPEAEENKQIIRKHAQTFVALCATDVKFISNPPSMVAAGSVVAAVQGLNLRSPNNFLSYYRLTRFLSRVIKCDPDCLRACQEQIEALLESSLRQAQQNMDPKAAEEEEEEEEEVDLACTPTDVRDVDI
CDK1/cyclin B, sequence (P06493 whole entry): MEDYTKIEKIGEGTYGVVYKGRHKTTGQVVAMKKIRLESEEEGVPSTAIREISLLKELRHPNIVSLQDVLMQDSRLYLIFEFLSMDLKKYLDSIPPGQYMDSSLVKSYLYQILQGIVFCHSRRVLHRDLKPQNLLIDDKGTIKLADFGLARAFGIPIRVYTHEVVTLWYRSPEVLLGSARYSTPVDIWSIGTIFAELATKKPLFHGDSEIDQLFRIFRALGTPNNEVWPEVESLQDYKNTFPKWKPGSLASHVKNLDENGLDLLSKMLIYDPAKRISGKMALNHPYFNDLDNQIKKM
CDK1/cyclin B, sequence (P14635 whole entry partner): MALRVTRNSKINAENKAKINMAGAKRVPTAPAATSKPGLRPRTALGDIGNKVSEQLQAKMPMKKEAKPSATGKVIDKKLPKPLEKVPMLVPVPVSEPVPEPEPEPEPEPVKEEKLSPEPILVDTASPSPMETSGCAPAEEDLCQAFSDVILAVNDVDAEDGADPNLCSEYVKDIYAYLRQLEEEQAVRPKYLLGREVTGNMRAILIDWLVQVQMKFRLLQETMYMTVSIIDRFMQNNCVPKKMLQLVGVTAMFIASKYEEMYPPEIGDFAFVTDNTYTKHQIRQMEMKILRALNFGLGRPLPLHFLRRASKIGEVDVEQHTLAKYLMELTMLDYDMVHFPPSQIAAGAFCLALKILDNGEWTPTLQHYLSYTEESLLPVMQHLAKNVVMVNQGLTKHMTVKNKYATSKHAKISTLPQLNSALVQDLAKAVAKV

O=c1[nH]cc(F)c(=O)[nH]1 [5′-fluorouracil]
Effect on MM cell viability [1]: relatively insensitive

[Cl-].[Li+] [LiCl, lithium chloride]
Effect on MM cell viability [1]: neither LiCl nor purvalanol A reduced MM cell viability; also recorded: relatively insensitive

O=C1NC(=NCc2cccs2)S/C1=C\c1ccc2ncccc2c1 [RO3306]
Effect on MM cell viability [1]: relatively insensitive

Cl.NNc1c(C(N)=O)c2c(N)ncnc2n1C1OC(CO)C(O)C1O (stereo not drawn) [SLM3 HCl]
Toxicity by body condition scoring ([2]; single dose of 25 mg/kg): no overt toxicity | Effect on the growth of MM tumors ([3]; 25 mg/kg, weekly i.p.): no effect

NNc1c(C(N)=O)c2c(N)ncnc2n1[C@@H]1O[C@H](CO)[C@@H](O)[C@H]1O [SLM3]
Effect on MM cell viability [1]: superior activity compared to other nucleoside analogs | Concentrations that significantly reduced MM cell viability [1]: less than 250 nM | IC50 ([1]; read-out: IC50, cell viability, MM cells): 200 to 400 nM | Activity against PKC in vitro [4]: modest activity | Activity on cell viability of primary plasma cells [5]: confirmed this activity | Apoptotic marker cleaved caspase-3 ([6]; RPMI-8226, increasing concentrations): dose-dependent increase | Activity against CDK9 in vitro [7]: modest activity | Apoptosis (active caspase-3 positive cells) [8]: negligible levels of apoptosis | Sensitivity of MM cells relative to other tumor types ([9]; MM cell lines and primary patient plasma cells vs other tumor types): 3 to 10 times | IC50 ([9]; read-out: IC50, cell viability, 24 h, breast, colon, lung, hepatocellular, glioma and one of two pancreatic cancer cell lines): > 2000 nM

N/C(=N\O)c1cn(C2OC(CO)C(O)C2O)c2ncnc(N)c12 (stereo not drawn) [SLM5]
Concentrations that significantly reduced MM cell viability [1]: less than 250 nM | Toxicity by body condition scoring ([2]; single dose of 5 mg/kg): no overt toxicity | Tumor growth delay relative to vehicle-treated controls ([3]; weekly i.p.): 7 days

N/N=C(\N)c1cn(C2OC(CO)C(O)C2O)c2ncnc(N)c12 (stereo not drawn) [SLM6]
Phosphorylation of RNA polymerase II at Ser5 [10]: no effect | Effect on MM cell viability [1]: able to reduce the viability of MM cells | Concentrations that significantly reduced MM cell viability [1]: less than 250 nM | Toxicity by body condition scoring ([2]; single dose of 1 mg/kg): no overt toxicity | Size of MM tumors relative to vehicle-treated controls ([11]; 0.5 mg/kg, weekly i.p.): significantly reduced the size of MM tumors | Time to evident anti-MM effects after first treatment ([11]; 0.5 mg/kg, weekly i.p.): ≤ 7 days | Mouse body weight or body condition scoring ([11]; repeated dosing, 0.5 mg/kg weekly i.p.): no effect | Apoptotic markers in tumors (immunohistochemistry) ([3]; 1 mg/kg i.p., 48 hours): regions of intense cleaved caspase-3 and cleaved caspase-8 immunostaining | Duration of sustained anti-tumor activity ([3]; 1 mg/kg i.p., single dose on day 1): 5 weeks | IC50 [12]: 280 nM | c-Myc and cyclin D1 mRNA transcripts (RT-PCR) ([13]; 6 hours, RPMI-8226 and U266B1 cells): decreased c-Myc and cyclin D1 mRNA transcripts | Oncogene protein expression (Western blot) ([13]; time course, U266B1, RPMI-8226, NCI-H929 cells): repressed the expression of cyclin D1 in U266B1 cells and c-Maf expression in RPMI-8226 cells; also recorded: repressed c-Myc protein levels in RPMI-8226 and NCI-H929 cells, and suppressed L-Myc expression in U266B1 cells | Lowest concentration inhibiting phosphorylation of RNA polymerase II at Ser2 [14]: 250 nM | Phosphorylation of CDK9 at Thr186 [14]: inhibited phosphorylation of CDK9 at Thr186 | Effects on normal hematopoiesis, complete blood count with differential [15]: no effects on normal hematopoiesis in vivo other than modest thrombocytopenia | Systemic toxicity by serum biochemistry [15]: no signs of systemic toxicity | Sensitivity of MM cell lines and primary patient plasma cells to single agent [16]: sensitive | IC50 [17]: > 10000 nM | IC50 [18]: < 300 nM | IC50 [19]: 133 nM | IC50 [20]: > 10000 nM | Phorbol ester-induced PKC or ERK phosphorylation [21]: no effect | IC50 [22]: < 300 nM

N=C(N)c1cn(C2OC(CO)C(O)C2O)c2ncnc(N)c12 (stereo not drawn) [SLM7]
Concentrations that significantly reduced MM cell viability [1]: less than 250 nM | Toxicity by body condition scoring ([2]; single dose of 5 mg/kg): no overt toxicity | Tumor growth delay relative to vehicle-treated controls ([3]; weekly i.p.): 7 days

O=C1Cc2c([nH]c3ccc([N+](=O)[O-])cc23)-c2ccccc2N1 [alsterpaullone]
Effect on MM cell viability [1]: micromolar concentrations of alsterpaullone) were able to reduce the viability of MM cells

CC(C)C[C@H](NC(=O)[C@H](Cc1ccccc1)NC(=O)c1cnccn1)B(O)O [bortezomib, reference compound]
Sensitivity of MM cell lines and primary patient plasma cells to single agent [16]: sensitive

Nc1nc(Cl)nc2c1ncn2[C@H]1C[C@H](O)[C@@H](CO)O1 [cladribine]
Effect on MM cell viability [1]: relatively insensitive

CN1CC[C@H](c2c(O)cc(O)c3c(=O)cc(-c4ccccc4Cl)oc23)[C@H](O)C1 [flavopiridol, reference compound]
Effect on MM cell viability [1]: able to reduce the viability of MM cells | Anti-MM activity in vivo ([11]; 5.0 mg/kg, weekly i.p.): no anti-MM activity

Nc1ccn([C@@H]2O[C@H](CO)[C@@H](O)C2(F)F)c(=O)n1 [gemcitabine]
Effect on MM cell viability [1]: relatively insensitive

CC(C)[C@H](CO)Nc1nc(Nc2cccc(Cl)c2)c2ncn(C(C)C)c2n1 [purvalanol A]
Effect on MM cell viability [1]: neither LiCl nor purvalanol A reduced MM cell viability; also recorded: relatively insensitive

CC[C@H](CO)Nc1nc(NCc2ccccc2)c2ncn(C(C)C)c2n1 [roscovitine]
Effect on MM cell viability [1]: relatively insensitive

NC(=O)c1cn([C@@H]2O[C@H](CO)[C@@H](O)[C@H]2O)c2ncnc(N)c12 [sangivamycin, reference compound]
Safety in humans, phase I trial [23]: demonstrated the safety of this compound in humans | Concentrations that significantly reduced MM cell viability [1]: less than 250 nM | Activity against PKC [4]: known to inhibit PKC | MM cell apoptosis (cleaved caspase-3 positive cells) ([6]; RPMI-8226, 500 nM): 60-80% | Phorbol ester-induced PKC or ERK phosphorylation [21]: significantly reduced phosphorylation of both kinases
